Data: PMC7563999 (Acta Pharmaceutica Sinica. B, 2020)
Several values for one entry are separate records, joined by “and”; a condition that tells them apart may be missing. Equal entries are not always repeated. Entries after “also recorded” stand apart in the source; their conditions may differ.

What was measured:
α1A-AR = biological target: T1, α1A-AR (Homo sapiens, UniProt P35348); assay: Western blot analysis of α1A-AR level in α1A-AR stably transfected HEK293 cells; type: cell-based; details: for effect on α1A-AR level (Western blot, in words): α1A-AR HEK293 cells, indicated concentrations 12 h, 3 μmol/L for indicated time; for DC50: read-out: DC50 (concentration required for 50% protein degradation) of α1A-AR, α1A-AR stably transfected HEK293 cells, 12 h, Western blot
T1 sequence (P35348 1-466): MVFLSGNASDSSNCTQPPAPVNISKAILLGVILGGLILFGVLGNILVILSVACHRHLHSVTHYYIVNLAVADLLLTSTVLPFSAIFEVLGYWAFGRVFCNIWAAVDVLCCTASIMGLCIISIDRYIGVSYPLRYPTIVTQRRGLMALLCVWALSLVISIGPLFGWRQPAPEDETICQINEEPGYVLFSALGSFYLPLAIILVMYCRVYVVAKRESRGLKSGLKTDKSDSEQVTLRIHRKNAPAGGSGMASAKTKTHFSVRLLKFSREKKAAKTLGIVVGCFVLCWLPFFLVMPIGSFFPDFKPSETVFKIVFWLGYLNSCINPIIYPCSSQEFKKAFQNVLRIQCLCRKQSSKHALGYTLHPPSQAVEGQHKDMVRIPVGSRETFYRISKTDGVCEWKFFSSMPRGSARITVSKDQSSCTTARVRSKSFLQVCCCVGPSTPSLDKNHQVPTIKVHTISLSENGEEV

α1B-AR = biological target: T2, α1B-AR (Homo sapiens, UniProt P35368); assay: Western blot analysis of α1B-AR level in stably transfected HEK293 cells; type: cell-based; details: 12 h
T2 sequence (P35368 1-520): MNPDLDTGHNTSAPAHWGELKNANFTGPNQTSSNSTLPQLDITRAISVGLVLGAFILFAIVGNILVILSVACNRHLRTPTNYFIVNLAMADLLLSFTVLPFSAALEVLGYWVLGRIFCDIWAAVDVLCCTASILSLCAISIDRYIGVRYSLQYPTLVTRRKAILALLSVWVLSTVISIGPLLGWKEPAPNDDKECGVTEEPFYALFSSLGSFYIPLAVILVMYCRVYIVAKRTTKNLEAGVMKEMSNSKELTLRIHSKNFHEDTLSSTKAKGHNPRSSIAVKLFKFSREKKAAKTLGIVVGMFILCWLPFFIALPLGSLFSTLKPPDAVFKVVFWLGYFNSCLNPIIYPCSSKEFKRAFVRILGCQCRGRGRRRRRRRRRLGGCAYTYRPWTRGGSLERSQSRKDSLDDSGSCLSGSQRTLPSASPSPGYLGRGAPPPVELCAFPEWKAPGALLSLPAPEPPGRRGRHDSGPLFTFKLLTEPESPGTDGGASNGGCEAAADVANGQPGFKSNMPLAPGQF

α1D-AR = biological target: T3, α1D-AR (Homo sapiens, UniProt P25100); assay: Western blot analysis of α1D-AR level in stably transfected HEK293 cells; type: cell-based; details: 12 h
T3 sequence (P25100 1-572): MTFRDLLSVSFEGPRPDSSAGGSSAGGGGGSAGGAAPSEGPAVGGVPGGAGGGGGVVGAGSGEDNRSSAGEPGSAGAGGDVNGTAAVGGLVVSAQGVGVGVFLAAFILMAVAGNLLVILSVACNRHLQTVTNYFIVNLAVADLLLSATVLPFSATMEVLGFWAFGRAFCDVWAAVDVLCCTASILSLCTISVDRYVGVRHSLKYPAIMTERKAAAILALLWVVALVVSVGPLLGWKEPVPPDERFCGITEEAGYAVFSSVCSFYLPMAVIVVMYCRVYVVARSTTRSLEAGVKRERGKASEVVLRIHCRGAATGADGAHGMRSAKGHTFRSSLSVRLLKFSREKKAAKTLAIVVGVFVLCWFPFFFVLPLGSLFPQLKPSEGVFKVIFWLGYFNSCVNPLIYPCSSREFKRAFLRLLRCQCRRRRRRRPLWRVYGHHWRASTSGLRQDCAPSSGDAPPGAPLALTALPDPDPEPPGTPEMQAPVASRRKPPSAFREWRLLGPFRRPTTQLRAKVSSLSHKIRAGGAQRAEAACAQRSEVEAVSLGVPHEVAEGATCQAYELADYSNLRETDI

PC-3 cells = assay: CCK-8 antiproliferation assay on PC-3 cells; type: cell-based; details: for IC50: Homo sapiens, PC-3, 48 h, read-out: antiproliferative activity IC50; for antiproliferation activity on PC-3 cells (in words): 1–100 μmol/L, 48 h
In short: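 PC-3 cells in RPMI-1640 with 10% FBS, 37 °C, 5% CO2. Seeded at 5000 cells/well, left 24 h, then exposed to test compound for 48 h; controls received DMSO only. CCK-8 reagent (WST-8/PMS) was added for 1 h at 37 °C and absorbance read at 450 nm. Viability was calculated against untreated-cell and cell-free blank wells.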

[1] = system: PC-3 derived prostate cancer xenografts; assay: PC-3 tumor xenograft model in nude mice; type: in vivo; details: 50 mg/kg daily intraperitoneal, two weeks
In short: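 Four-week-old nude mice were given PC-3 cells subcutaneously (10⁶ cells/mouse). At 400 mm³ tumour volume they were split into two groups (n = 5). Each group received test compound or vehicle (10% DMSO + 10% PEG400 + 80% saline) i.p. daily for two weeks. Caliper tumour volume and body weight were taken every 2–3 days. Tumours were harvested 12 h after the last dose.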

Compound	effect on α1A-AR level (Western blot, in words) (α1A-AR)	DC50 (α1A-AR)	IC50 (PC-3 cells) [µM]	antiproliferation activity on PC-3 cells (in words) (PC-3 cells)	other results
COc1cc2nc(N3CCN(C(=O)c4cn(CCOCCOCCOCC(=O)Nc5cccc6c5C(=O)N(C5CCC(=O)N(C)C5=O)C6=O)nn4)CC3)nc(N)c2cc1OC (centres unmarked) [Compound 11, 2-(2-(2-(2-(4-(4-(4-Amino-6,7-dimethoxyquinazolin-2-yl)piperazine-1-carbonyl)-1H-1,2,3-triazol-1-yl)ethoxy)ethoxy)ethoxy)-N-(2-(1-methyl-2,6-dioxopiperidin-3-yl)-1,3-dioxoisoindolin4-yl)acetamide]	incapable of inducing α1A-AR degradation				
COc1cc2nc(N3CCN(C(=O)c4cn(CCOCCOCCOCC(=O)Nc5cccc6c5C(=O)N(C5CCC(=O)NC5=O)C6=O)nn4)CC3)nc(N)c2cc1OC (centres unmarked) [Compound 9c, 2-(2-(2-(2-(4-(4-(4-Amino-6,7-dimethoxyquinazolin-2-yl)piperazine-1-carbonyl)-1H-1,2,3-triazol-1-yl)ethoxy)ethoxy)ethoxy)-N-(2-(2,6-dioxopiperidin-3-yl)-1,3-dioxoisoindolin-4-yl)acetamide]		~2.86 µM and 2.86 µM	6.12	concentration-dependent antiproliferation activities	Dmax (α1A-AR; HEK293, read-out: maximal level of degradation (Dmax) of α1A-AR): 94%; time for α1A-AR level to recover to basal level after washout (α1A-AR; after 12 h pretreatment with 10 μmol/L, cells washed thoroughly): approximately 24 h; α1A-AR degradation after bortezomib pretreatment (in words) (α1A-AR; pretreatment of cells using bortezomib for more than 7 h): could no longer trigger the degradation; degradation activity for α1B-AR (in words) (α1B-AR): no degradation activity; influence on α1D-AR level (in words) (α1D-AR): slight influence; average tumor size and mass vs vehicle-treated group (in words) [1]: noticeably decreased; body weight (in words) ([1]; nude mice): without noticeable loss of body weight; effect on tumor growth (in words) ([1]; nude mice with PC-3 xenografts): significant antitumor effect; also recorded: significant suppression of tumor growth
COc1cc2nc(N3CCN(C(=O)c4cn(CCOCC(=O)Nc5cccc6c5C(=O)N(C5CCC(=O)NC5=O)C6=O)nn4)CC3)nc(N)c2cc1OC (centres unmarked) [Compound 9a, 2-(2-(4-(4-(4-Amino-6,7-dimethoxyquinazolin-2-yl)piperazine-1-carbonyl)-1H-1,2,3-triazol-1-yl)ethoxy)-N-(2-(2,6-dioxopiperidin-3-yl)-1,3-dioxoisoindolin-4-yl)acetamide]		~4.32 µM		concentration-dependent antiproliferation activities	
COc1cc2nc(N3CCN(C(=O)c4ccco4)CC3)nc(N)c2cc1OC [Prazosin, prazosin, reference compound]			11.7		
COc1cc2nc(N3CCN(C(=O)c4cn(CCOCCOCC(=O)Nc5cccc6c5C(=O)N(C5CCC(=O)NC5=O)C6=O)nn4)CC3)nc(N)c2cc1OC (centres unmarked) [Compound 9b, 2-(2-(2-(4-(4-(4-Amino-6,7-dimethoxyquinazolin-2-yl)piperazine-1-carbonyl)-1H-1,2,3-triazol-1-yl)ethoxy)ethoxy)-N-(2-(2,6-dioxopiperidin-3-yl)-1,3-dioxoisoindolin-4-yl)acetamide]	did not show too much effect			much less influence	
